According to ChEMBL document CHEMBL4350976, “Sequence modification of heptapeptide selected by phage display as homing device for HT-29 colon cancer cells to improve the anti-tumour activity of drug delivery systems” (Eur J Med Chem, 2019):
Where a SMILES comes first, the peptide text is derived from it. The star is where a group is joined. X1 = COc1cccc2c1C(=O)c1c(O)c3c(c(O)c1C2=O)C[C@@](O)(/C(C)=N/OCC(=O)*)C[C@@H]3O[C@H]1C[C@H](N)[C@H](O)[C@H](C)O1

Legend:
4T1 = test: Potency index, ratio of compound IC50 to Daunomycin IC50 for mouse 4T1 cells preincubated for 24 hrs under serum free condition followed by compound washout and further incubation for 48 hrs in presence of serum by MTT assay; type: functional
DU-145 [1] = test: Cytostatic activity against human DU145 cells preincubated for 24 hrs under serum free condition followed by compound washout and further incubation for 48 hrs in presence of serum by MTT assay; type: functional, cell-based
Summary of the method: (§1)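 Cells were grown at 37 °C in 5% CO2 in medium with 10% heat-inactivated FBS (20% for OVCAR-3) plus penicillin/streptomycin. The medium was RPMI-1640 for most lines, DMEM for U-87 MG and MRC-5, and IMDM for PE/CA-PJ lines. Seeding was 3×10^3–10×10^3 cells per well. Cells had 24 h compound exposure, a wash, and 48 h further culture. Read-out was MTT, normalized to untreated cells and fitted by nonlinear regression for IC50.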

HT-29 [2] = test: Cytostatic activity against human HT-29 cells preincubated for 24 hrs under serum free condition followed by compound washout and further incubation for 48 hrs in presence of serum by MTT assay; type: functional, cell-based
Summary of the method: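 HT-29 cells were exposed to the compound for 24 h, washed, and kept a further 48 h. Viability was read by MTT. Absorbances were normalized to untreated controls and fitted by nonlinear regression to dose-response curves to give IC50.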

NCI-H1975 [3] = test: Cytostatic activity against human NCI-H1975 cells preincubated for 24 hrs under serum free condition followed by compound washout and further incubation for 48 hrs in presence of serum by MTT assay; type: functional, cell-based; summary of the method: as §1
[4] = Potency index, ratio of compound IC50 to Daunomycin IC50 for human PE/CA-PJ15 cells preincubated for 24 hrs under serum free condition followed by compound washout and further incubation for 48 hrs in presence of serum by MTT assay; type: functional
[5] = Stability in serum free medium at 30 uM incubated for 3 hrs by LC/MS analysis
Summary of the method: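 Conjugates (30 μM) were incubated at 37 °C in serum-free medium. Samples were taken at 0 and 3 h, quenched with acetic acid, lyophilised, desalted on C18 spin columns and analysed by LC-MS.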

MCF7 [6] = test: Cytostatic activity against human MCF7 cells preincubated for 24 hrs under serum free condition followed by compound washout and further incubation for 48 hrs in presence of serum by MTT assay; type: functional, cell-based; summary of the method: as §1
HCT-116 [7] = test: Potency index, ratio of compound IC50 to Daunomycin IC50 for human HCT116 cells preincubated for 24 hrs under serum free condition followed by compound washout and further incubation for 48 hrs in presence of serum by MTT assay; type: functional
DU-145 [8] = test: Potency index, ratio of compound IC50 to Daunomycin IC50 for human DU145 cells preincubated for 24 hrs under serum free condition followed by compound washout and further incubation for 48 hrs in presence of serum by MTT assay; type: functional
HepG2 = test: Potency index, ratio of compound IC50 to Daunomycin IC50 for human HepG2 cells preincubated for 24 hrs under serum free condition followed by compound washout and further incubation for 48 hrs in presence of serum by MTT assay; type: functional
MCF7 [9] = test: Potency index, ratio of compound IC50 to Daunomycin IC50 for human MCF7 cells preincubated for 24 hrs under serum free condition followed by compound washout and further incubation for 48 hrs in presence of serum by MTT assay; type: functional
[10] = Drug uptake in lysosome of human HT-29 cells assessed as increase in fluorescence at 50 uM after 30 mins by LysoTracker deep red staining based confocal microscopic analysis; type: ADME, subcellular; conditions: ht-29, 0.5 h
Summary of the method: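 HT-29 cells were exposed to 50 µM conjugate for 30 min before imaging. Lysosomes were stained with LysoTracker Deep Red and mitochondria with MitoTracker Deep Red. Confocal imaging detected Dau at 550–600 nm.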

U-87 MG = test: Potency index, ratio of compound IC50 to Daunomycin IC50 for human U87 cells preincubated for 24 hrs under serum free condition followed by compound washout and further incubation for 48 hrs in presence of serum by MTT assay; type: functional, U-87MG ATCC
[11] = Drug metabolism in rat liver lysosomes homogenate assessed as increase in Dau = Aoa-Leu-OH metabolite formation at 0.05 ug/ul after 1 hr by LC-MS analysis; type: ADME, subcellular, Lysosome; conditions: tissue homogenate
Summary of the method: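 Conjugates and rat liver lysosomal homogenate were each used at 0.05 µg/µL. Samples were taken at 0, 1, 3, 6 and 24 h. Metabolites were identified by LC-MS on a C18 column with a formic acid/acetonitrile gradient.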

NCI-H1650 = test: Cytostatic activity against human NCI-H1650 cells preincubated for 24 hrs under serum free condition followed by compound washout and further incubation for 48 hrs in presence of serum by MTT assay; type: functional, cell-based; summary of the method: as §1
[12] = Cytostatic activity against human PE/CA-PJ15 cells preincubated for 24 hrs under serum free condition followed by compound washout and further incubation for 48 hrs in presence of serum by MTT assay; type: functional, cell-based; summary of the method: as §1
[13] = Drug uptake in human HT-29 cells cytoplasm at 50 uM after 90 mins by fluorescence based confocal microscopic analysis; type: ADME, subcellular; conditions: ht-29, 1.5 h
Summary of the method: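 HT-29 cells were incubated with 50 µM compound in RPMI for 90 min. Imaging was by confocal microscopy, with Dau detected at 550–600 nm emission.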

NCI-H1975 [14] = test: Potency index, ratio of compound IC50 to Daunomycin IC50 for human NCI-H1975 cells preincubated for 24 hrs under serum free condition followed by compound washout and further incubation for 48 hrs in presence of serum by MTT assay; type: functional
PC-3 [15] = test: Potency index, ratio of compound IC50 to Daunomycin IC50 for human PC3 cells preincubated for 24 hrs under serum free condition followed by compound washout and further incubation for 48 hrs in presence of serum by MTT assay; type: functional
WiDr = test: Cytostatic activity against human WiDr cells preincubated for 24 hrs under serum free condition followed by compound washout and further incubation for 48 hrs in presence of serum by MTT assay; type: functional, cell-based; summary of the method: as §1
HT-29 [16] = test: Cytotoxicity against human HT-29 cells assessed as reduction in cell viability by measuring decrease in fluorescence intensity at 100 uM incubated for 3 hrs by flow cytometry; type: cell-based; conditions: ht-29, 3 h
HCT-116 [17] = test: Cytostatic activity against human HCT116 cells preincubated for 24 hrs under serum free condition followed by compound washout and further incubation for 48 hrs in presence of serum by MTT assay; type: functional, cell-based; summary of the method: as §1
PC-3 [18] = test: Cytostatic activity against human PC3 cells preincubated for 24 hrs under serum free condition followed by compound washout and further incubation for 48 hrs in presence of serum by MTT assay; type: functional, cell-based; summary of the method: as §1
[19] = Drug uptake in human HT-29 cells incubated for 3 hrs by flow cytometry; type: ADME, cell-based; conditions: ht-29, 3 h
Summary of the method: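 HT-29 cells were exposed to 100 µM conjugate for 3 h. Flow cytometry recorded the percentage of Dau-positive cells and the mean fluorescence intensity, in duplicate.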

[20] = Solubility of compound; type: physicochemical
MDA-MB-231 = test: Potency index, ratio of compound IC50 to Daunomycin IC50 for human MDA-MB-231 cells preincubated for 24 hrs under serum free condition followed by compound washout and further incubation for 48 hrs in presence of serum by MTT assay; type: functional
[21] = Potency index, ratio of compound IC50 to Daunomycin IC50 for human PECAPJ41 cells preincubated for 24 hrs under serum free condition followed by compound washout and further incubation for 48 hrs in presence of serum by MTT assay; type: functional
A549 = test: Cytostatic activity against human A549 cells preincubated for 24 hrs under serum free condition followed by compound washout and further incubation for 48 hrs in presence of serum by MTT assay; type: functional, cell-based; summary of the method: as §1

Question: Which “Ratio IC50” value (4T1) does the source give for `COc1cccc2c1C(=O)c1c(O)c3c(c(O)c1C2=O)C[C@@](O)(/C(C)=N/OCC(=O)N[C@@H](CC(C)C)C(=O)N[C@@H](CCCNC(=N)N)C(=O)N[C@@H](CCCNC(=N)N)C(=O)N[C@@H](Cc1ccc(O)cc1)C(=O)N[C@H](C(=O)N[C@@H](Cc1cnc[nH]1)C(=O)N[C@@H](CC(C)C)C(=O)N[C@@H](Cc1ccccc1)C(=O)N[C@@H](Cc1ccc(O)cc1)C(=O)N[C@@H](C)C(=O)N[C@H](C(N)=O)[C@@H](C)O)C(C)C)C[C@@H]3O[C@H]1C[C@H](N)[C@H](O)[C@H](C)O1` (X1-LRRYVHLFYAT-NH2) here?
Answer: 284.6

Question: What about the IC50 (DU-145 [1]) of the same compound?
Answer: 3.5 µM

Question: What about the IC50 (HT-29 [2]) of the same compound?
Answer: 6.5 to 11.6 µM

Question: And the IC50 (NCI-H1975 [3])?
Answer: 3.7 µM

Question: And the “Ratio IC50” value [4]?
Answer: 277.3

Question: What about the Stability [5] of the same compound?
Answer: Stable

Question: What about the IC50 (MCF7 [6]) of the same compound?
Answer: 11.1 µM

Question: What about the “Ratio IC50” value (HCT-116 [7]) of the same compound?
Answer: 57

Question: What about the “Ratio IC50” value (DU-145 [8]) of the same compound?
Answer: 142.3

Question: And the “Ratio IC50” value (HepG2)?
Answer: 220.2

Question: And the “Ratio IC50” value (MCF7 [9])?
Answer: 38.8

Question: What about the Drug uptake [10] of the same compound?
Answer: Active

Question: What about the “Ratio IC50” value (U-87 MG) of the same compound?
Answer: 236.9

Question: What about the Drug metabolism [11] of the same compound?
Answer: Metabolite_Detected

Question: What about the IC50 (NCI-H1650) of the same compound?
Answer: 2.9 µM

Question: What about the IC50 [12] of the same compound?
Answer: 7.4 µM

Question: What about the Drug uptake [13] of the same compound?
Answer: Active

Question: What about the “Ratio IC50” value (NCI-H1975 [14]) of the same compound?
Answer: 279.9

Question: What about the “Ratio IC50” value (PC-3 [15]) of the same compound?
Answer: 226.7

Question: What about the IC50 (WiDr) of the same compound?
Answer: 15.1 µM

Question: And the Activity (HT-29 [16])?
Answer: Toxic

Question: What about the IC50 (HCT-116 [17]) of the same compound?
Answer: 7.2 µM

Question: And the IC50 (PC-3 [18])?
Answer: 5.9 µM

Question: What about the Drug uptake [19] of the same compound?
Answer: Dose-dependent effect

Question: And the solubility [20]?
Answer: Soluble

Question: And the “Ratio IC50” value (MDA-MB-231)?
Answer: 86.6

Question: What about the “Ratio IC50” value [21] of the same compound?
Answer: 165.7

Question: What about the IC50 (A549) of the same compound?
Answer: 5.9 µM
